Experimental findings from ChEMBL document CHEMBL5096187, “Efficient Synthesis and Bioevaluation of Novel Dual Tubulin/Histone Deacetylase 3 Inhibitors as Potential Anticancer Agents” (J Med Chem, 2021) are described below.

Data set [1] is described as follows: Toxicity in C57BL/6 mouse allografted with mouse B16-F10 cells assessed as morphological abnormalities in kidney at 10 mg/kg, ip administered for 14 days by H and E staining based analysis. The class given is organism-based. The note with it: in vivo, 336 h, time 14 day. The essentials: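 C57BL/6 mice with subcutaneous B16-F10 allografts, n = 8 per group, given i.p. injections once daily for 14 days. Single agents at 10 mg/kg; combination at 5 + 5 mg/kg. Vehicle: ethanol/polyoxyethylene castor oil/saline 1.25:1.25:7.5. Liver and kidney fixed in 4% paraformaldehyde, paraffin-embedded, H&E stained and examined by microscopy.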

Data set [2] is described as follows: Hepatotoxicity in C57BL/6 mouse assessed as effect on AST level in serum. It counts as toxicity.
Data set [3] relates to B16-F10. Put plainly: Induction of cell cycle arrest in mouse B16-F10 cells assessed as accumulation of cells in G2/M phase at 50 nM measured after 48 hrs by PI/RNaseA staining based flow cytometry analysis (Rvb= 5.76%). It counts as functional. For orientation: Flow cytometry measures light scatter and fluorescence of single cells or particles in a stream.
Data set [4] relates to B16-F10. Description: Induction of apoptosis in mouse B16-F10 cells assessed as viable cells at 50 nM incubated for 48 hrs by Annexin V-FITC/PI analysis (reference value: 98.3 %). It counts as functional. Particulars: read-out: Activity.
The next data set concerns HCT-116. Description: Antiproliferative activity against human HCT-116 cells assessed as inhibition of cell viability measured for 48 hrs by microplate reader based MTT assay. The note with it: HCT-116, 48 h. The class given is functional. The essentials:
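Cells grown in RPMI-1640 with 10% FBS and seeded at 5000 cells/well. After overnight attachment, compound was added in medium with 0.1% DMSO for 48 h at 37 °C. Read-out was MTT for HCT-116, B16-F10 and A549, and CCK-8 for Jurkat (0.5 mg/mL, 4 h), with absorbance at 570 nm. IC50 from nonlinear regression; at least three independent experiments.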
Background: Formazan colour is commonly taken as a measure of viable cells.

Data set [5] deals with T1, Protein deacetylase HDAC6 (Homo sapiens, UniProt Q9UBN7).
T1 sequence (Q9UBN7 whole entry): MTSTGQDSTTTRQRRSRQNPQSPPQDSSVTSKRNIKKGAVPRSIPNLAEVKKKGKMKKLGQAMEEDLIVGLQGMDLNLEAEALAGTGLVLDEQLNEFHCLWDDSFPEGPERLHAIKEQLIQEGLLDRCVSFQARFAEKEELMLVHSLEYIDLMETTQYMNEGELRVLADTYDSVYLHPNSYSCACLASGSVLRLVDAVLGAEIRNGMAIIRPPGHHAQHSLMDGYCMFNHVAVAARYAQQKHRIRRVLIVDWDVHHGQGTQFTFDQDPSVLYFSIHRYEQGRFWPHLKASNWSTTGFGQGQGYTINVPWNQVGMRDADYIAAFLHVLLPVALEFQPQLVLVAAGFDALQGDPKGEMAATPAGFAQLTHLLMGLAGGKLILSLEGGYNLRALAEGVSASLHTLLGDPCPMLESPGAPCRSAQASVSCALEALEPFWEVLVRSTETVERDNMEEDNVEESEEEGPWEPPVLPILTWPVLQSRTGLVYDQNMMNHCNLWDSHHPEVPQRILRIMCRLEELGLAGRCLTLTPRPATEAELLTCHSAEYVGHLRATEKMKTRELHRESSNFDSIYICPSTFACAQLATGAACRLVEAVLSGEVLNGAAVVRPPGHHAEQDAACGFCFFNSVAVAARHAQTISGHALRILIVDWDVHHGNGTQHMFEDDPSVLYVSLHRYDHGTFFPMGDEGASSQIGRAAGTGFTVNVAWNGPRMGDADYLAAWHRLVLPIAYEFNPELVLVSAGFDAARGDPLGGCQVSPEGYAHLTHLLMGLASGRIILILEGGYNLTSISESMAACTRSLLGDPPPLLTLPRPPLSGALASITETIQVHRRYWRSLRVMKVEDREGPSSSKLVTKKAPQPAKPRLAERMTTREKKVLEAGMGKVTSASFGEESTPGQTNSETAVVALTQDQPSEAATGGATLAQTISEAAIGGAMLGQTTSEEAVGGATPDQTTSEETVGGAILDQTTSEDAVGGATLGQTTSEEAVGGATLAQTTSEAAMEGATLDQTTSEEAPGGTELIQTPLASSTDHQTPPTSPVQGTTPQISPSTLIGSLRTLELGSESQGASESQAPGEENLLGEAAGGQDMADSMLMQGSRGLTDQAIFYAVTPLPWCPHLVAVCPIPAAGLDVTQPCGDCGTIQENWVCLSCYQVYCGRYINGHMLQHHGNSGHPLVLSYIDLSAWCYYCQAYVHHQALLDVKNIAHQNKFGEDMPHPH
Put plainly: Inhibition of full length N-terminal GST-tagged human recombinant HDAC6 (1 to 1215 residues) expressed in Baculovirus infected Sf9 cells using Ac-Leu-Gly-Lys (Ac)-AMC as substrate pretreated for 5 mins followed by substrate addition and measured after 30 mins. In a few lines:
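HDAC6 at 15 ng/well in Tris buffer pH 8.0 with MgCl2, BSA, NaCl and KCl. Ten 3-fold dilutions preincubated 5 min at room temperature, then 10 μM Ac-Leu-Gly-Lys(Ac)-AMC for 30 min at 37 °C. IC50 by normalized dose–response nonlinear fit; performed at least three times.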

For data set [6], the system named is B16-F10. Description: Inhibition of cell migration in mouse B16-F10 cells assessed as reduction in wound area ratio measured at 100 nM incubated for 24 hrs by wound healing assay. It counts as functional. Also on record: scale not given: the % may be the effect or the level left. The essentials:
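Confluent B16-F10 monolayers, seeded overnight, were scratched with a pipette tip and washed to remove debris. Cells were then treated, and phase-contrast images were taken at 0 and 24 h. Migration distance or wound area measured manually against DMSO control; n = 3.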

In another data set the target is Histone deacetylase 1 (Homo sapiens, UniProt Q13547). Description: Inhibition of full length recombinant human HDAC1 (1 to 482 residues) expressed in Baculovirus system using Ac-Leu-Gly-Lys (Ac)-AMC as substrate pretreated for 5 mins followed by substrate addition and measured after 30 mins.
The target of a further data set is Tubulin (Sus scrofa) (UniProt P02554+P02550). Description: Inhibition of pig brain tubulin polymerization at 10 uM measured after 20 mins by spectrometric method relative to control. The essentials: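 Pig brain tubulin was purified by three assembly/disassembly cycles and then phosphocellulose chromatography. Compound at 10 μM in PEM buffer with 1 mM GTP and 5% glycerol at 37 °C. Polymerization followed at 340 nm; inhibition taken at 20 min versus vehicle control.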

For the next data set, the target named is Tubulin (Sus scrofa, UniProt P02554+P02550). Put plainly: Inhibition of pig brain tubulin polymerization by spectrometric method. The essentials:
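Phosphocellulose-purified pig brain tubulin mixed with graded compound concentrations in PEM buffer (100 mM PIPES, 1 mM MgCl2, 1 mM EGTA) plus 1 mM GTP and 5% glycerol. Absorbance at 340 nm and 37 °C; plateau absorbance used to calculate IC50.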

Data set [7] relates to B16-F10. Description: Antimigratory activity against mouse […] cells assessed as reduction in wound closure measured up to 24 hrs by scratch wound healing assay. It counts as functional, cell-based. Particulars: dose 25-100 nM, DDE = dose-dependent effect. The essentials:
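B16-F10 cells seeded overnight; confluent monolayers scratched with a pipette tip and rinsed twice with medium to clear debris. Cells treated with compound for 24 h against a DMSO control. Phase-contrast images taken at 0 and 24 h. Migration distance into the wound, or scratch length, measured by hand. n = 3.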

Sequence of Histone deacetylase 1 (Q13547 whole entry, the tested form may be a part): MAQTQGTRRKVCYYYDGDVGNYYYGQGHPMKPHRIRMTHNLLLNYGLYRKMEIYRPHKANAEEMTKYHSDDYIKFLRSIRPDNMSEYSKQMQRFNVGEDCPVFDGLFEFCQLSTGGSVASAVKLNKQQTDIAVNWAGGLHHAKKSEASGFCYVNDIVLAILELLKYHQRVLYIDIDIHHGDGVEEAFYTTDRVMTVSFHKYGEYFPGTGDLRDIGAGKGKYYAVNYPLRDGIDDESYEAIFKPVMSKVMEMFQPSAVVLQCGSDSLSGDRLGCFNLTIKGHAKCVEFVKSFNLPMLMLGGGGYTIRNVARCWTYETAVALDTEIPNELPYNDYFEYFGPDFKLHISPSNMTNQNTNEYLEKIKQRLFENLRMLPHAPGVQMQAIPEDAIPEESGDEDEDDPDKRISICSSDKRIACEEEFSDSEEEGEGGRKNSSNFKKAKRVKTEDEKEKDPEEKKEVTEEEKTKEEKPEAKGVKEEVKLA
Sequence of Tubulin (Sus scrofa) (P02550 whole entry, looked up): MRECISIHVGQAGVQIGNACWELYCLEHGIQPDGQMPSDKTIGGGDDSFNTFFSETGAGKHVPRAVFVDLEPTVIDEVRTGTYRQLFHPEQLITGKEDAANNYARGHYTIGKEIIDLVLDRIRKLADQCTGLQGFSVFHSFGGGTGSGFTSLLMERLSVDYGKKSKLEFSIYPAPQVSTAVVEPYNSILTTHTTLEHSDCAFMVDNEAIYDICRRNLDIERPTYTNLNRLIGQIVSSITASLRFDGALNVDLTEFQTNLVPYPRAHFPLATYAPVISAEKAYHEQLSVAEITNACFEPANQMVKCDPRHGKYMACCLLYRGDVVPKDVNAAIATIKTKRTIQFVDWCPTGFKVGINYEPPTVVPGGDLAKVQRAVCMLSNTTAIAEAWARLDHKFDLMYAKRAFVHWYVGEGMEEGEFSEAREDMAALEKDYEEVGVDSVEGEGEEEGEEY
Sequence of Tubulin (Sus scrofa) (P02554 whole entry, looked up): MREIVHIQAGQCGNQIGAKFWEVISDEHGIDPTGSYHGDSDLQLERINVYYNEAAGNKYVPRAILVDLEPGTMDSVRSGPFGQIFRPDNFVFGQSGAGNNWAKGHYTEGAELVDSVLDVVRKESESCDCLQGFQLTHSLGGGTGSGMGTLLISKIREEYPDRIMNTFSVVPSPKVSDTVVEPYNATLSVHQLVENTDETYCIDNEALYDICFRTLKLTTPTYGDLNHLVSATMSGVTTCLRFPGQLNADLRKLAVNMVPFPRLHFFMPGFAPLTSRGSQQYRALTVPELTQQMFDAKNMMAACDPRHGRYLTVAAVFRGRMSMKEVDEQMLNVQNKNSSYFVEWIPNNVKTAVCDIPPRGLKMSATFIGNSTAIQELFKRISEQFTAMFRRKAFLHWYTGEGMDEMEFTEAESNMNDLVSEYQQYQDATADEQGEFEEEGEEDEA

As to `COc1cc(C(=O)c2csc(-c3ccc(NC(=O)CCCC(=O)Nc4ccccc4N)cc3)n2)cc(OC)c1OC`, the Activity result in data set [1] was “Non-Toxic”; in data set [2] it was “Non-Toxic”; in the data set on B16-F10 [3], 66.32%; in the data set with B16-F10 [6], 7.18%; with B16-F10 [7], “Dde”. In the data set with B16-F10 [4], the viability at 0.05 µM came out at 58.9%. In addition, the IC50 (in general, the midpoint of a concentration-inhibition curve) in the data set with HCT-116 was determined as 0.05 µM; in [5], 31 µM; on Histone deacetylase 1, 9.04 µM; against Tubulin, 12.2 µM. The inhibition (commonly the change of the read-out against control, counted positive when it falls) on Tubulin (Sus scrofa) was 70%.
